Granule exo inh = blocks lytic granule exocytosis; inhibition, % at 10 µM; 0.66% of 360,000 active; TALL-104 LAMP-1 surface exposure, flow cytometry; cells stimulated with thapsigargin and PMA; AID 651702;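 active = inhibition above about 55%, limit read from the data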
CSN inh = inhibitors of human CSN-mediated cullin deneddylation. Q92905. Purified CSN, SCF-Nedd8-OG deneddylation, fluorescence polarization. inhibition, % at 12.5 µM. 0.38% of 360,000 active;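 active = pattern-corrected inhibition above about 35%, with an unprinted fluorescence ratio check between 0.5 and 1.5, limit read from the data, passing the limit was not always enough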;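 note: 0% = enzyme with substrate and 100% = substrate without enzyme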
Target sequence (Q92905 whole entry, looked up, one chain of several): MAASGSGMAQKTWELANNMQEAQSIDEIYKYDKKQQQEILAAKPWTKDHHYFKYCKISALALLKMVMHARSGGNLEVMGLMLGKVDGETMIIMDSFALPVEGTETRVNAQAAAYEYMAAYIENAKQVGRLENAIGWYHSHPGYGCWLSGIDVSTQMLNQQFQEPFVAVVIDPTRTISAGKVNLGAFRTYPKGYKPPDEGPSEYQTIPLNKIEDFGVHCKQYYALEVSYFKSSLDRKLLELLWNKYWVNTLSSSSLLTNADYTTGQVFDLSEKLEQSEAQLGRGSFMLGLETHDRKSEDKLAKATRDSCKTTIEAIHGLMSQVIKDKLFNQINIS
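Assay system: HEK293T-derived human Csn5 enzyme; quantity: 0.24 nM enzyme; medium: Tris/NaCl/DTT buffer, pH 7.5; also added: substrate SCFSkp2-Nedd8OG, 10 nM; doses: 12.5 µM compound; schedule: 90 min reaction at room temperature; signal: FP; read-out: % inhibition of substrate cleavage by Csn5; benchmarks: substrate-only high control, full reaction low control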
Myeloid diff MLP = myeloid differentiation induction; ER-HoxA9 myeloid progenitors, lysozyme-GFP differentiation, flow cytometry; calls only at 10 µM; 1% of 360,000 active; AID 624256;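 active = normalized GFP-positive differentiation at or above the plate's own cutoff, the solvent-only control mean plus 3 SD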;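 note: cells exposed to compound for four days before flow analysis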
HNF4A DNA FP = change in binding of human HNF4 alpha to DNA | HNF4a-FITC DNA binding, fluorescence polarization, 1 h | activity change, % at 10 µM | AID 1224865 | P41235 | 0.3% of 360,000 active; in the data active = activity change above about 30%, passing the limit was not always enough
Myeloid diff = myeloid differentiation induction. shares compounds with Myeloid diff MLP. ER-HoxA9 myeloid progenitors, GFP/Mac1 double-positive flow. calls only. 2% of 2,300 active. AID 651706;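 active = share of green or green-and-red cells above 9 and 9% in run 1 or 4 and 3% in run 2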
GFP autofluor = flagged as fluorescent in myeloid differentiation counter-screen; shares compounds with Myeloid diff MLP; ER-HoxA9 myeloid progenitors, no estrogen, GFP autofluorescence flow cytometry; vehicle wells 0%, positive control 100%; 7.4% of 2,300 active; fluorescence response, % (concentration not given with the values);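 active = over 5% cells positive for green fluorescent reporter, or over 2% positive for both it and APC stain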;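 note: range taken on the double positive population between DMSO and positive control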
Active calls of the source: *. Rows were chosen to be rich in hits. Some 2.2% of all compounds tested hit in one or more screens of this group.

`Cn1c(=O)[nH]c(=O)c2c1nc(Br)n2Cc1cccc(Br)c1` gave Granule exo inh 12, CSN inh 1, Myeloid diff MLP inactive, HNF4A DNA FP -3, Myeloid diff inactive and GFP autofluor 0.
Screening COc1cc(NC(=O)Cc2cccs2)c(C(=O)O)cc1OC returned Granule exo inh 2, CSN inh -5, Myeloid diff MLP inactive and HNF4A DNA FP 1.
For COC(=O)c1ccccc1N1C(=O)C2C(C1=O)C1C=CC2C12CC2 (centres undefined) the results were Granule exo inh -2, CSN inh 2, Myeloid diff MLP active, HNF4A DNA FP -3, Myeloid diff inactive and GFP autofluor 94*.
`Cc1cccc(OCC(=O)Nc2ccc3c4c(cccc24)CC3)c1C` gave Granule exo inh -6, CSN inh 1, Myeloid diff MLP inactive and HNF4A DNA FP 3.
`CC(Sc1nc2ccccc2c(=O)n1C)C(=O)Nc1ccc2c(c1)OCCO2` (centres undefined) gave Granule exo inh -1, CSN inh -1, Myeloid diff MLP inactive, HNF4A DNA FP 4, Myeloid diff inactive and GFP autofluor 1.
For CN1/C(=C\C(=O)C[n+]2cccc(Br)c2)C(C)(C)c2ccccc21 the results were Granule exo inh 2, CSN inh 1, Myeloid diff MLP active, HNF4A DNA FP 0, Myeloid diff inactive and GFP autofluor 1.
`COc1cc(/C=C2/SC(=S)N(Cc3ccccc3)C2=O)ccc1OCC(=O)O` gave Granule exo inh -15, CSN inh 11, Myeloid diff MLP inactive and HNF4A DNA FP 8.
Screening Cc1cc(NC(=O)c2cc(-c3ccc4c(c3)OCO4)on2)n(-c2ccccc2)n1 returned Granule exo inh -4, CSN inh -2, Myeloid diff MLP active, HNF4A DNA FP -1, Myeloid diff inactive and GFP autofluor 0.
`CCOc1ccc(C2CC(=O)c3c([nH]c(C(=O)OC)c3C)C2)cc1OC` (centres undefined) gave Granule exo inh -6, CSN inh 2, Myeloid diff MLP inactive and HNF4A DNA FP 2.
`COc1ccc(C(C)=O)c(Oc2ccc(S(=O)(=O)N3CCOCC3)cn2)c1` gave Granule exo inh -2, CSN inh -2, Myeloid diff MLP inactive and HNF4A DNA FP 3.
Screening CCC(C)/C(C)=N/NC(=O)c1ccc(CSc2nc3ccccc3s2)cc1 (centres undefined) returned Granule exo inh -3, CSN inh -4, Myeloid diff MLP inactive, HNF4A DNA FP 3, Myeloid diff inactive and GFP autofluor 6.1*.
CC(C)Cn1c(N)c(C(=O)COC(=O)c2cnccn2)c(=O)n(C)c1=O was read as Granule exo inh -4, CSN inh 10, Myeloid diff MLP active, HNF4A DNA FP 3, Myeloid diff inactive and GFP autofluor 1.
For COc1ccccc1C(=O)Nc1ccc2c(c1)CN(Cc1cnc(C)s1)CC2 the results were Granule exo inh -5, CSN inh 2, Myeloid diff MLP inactive and HNF4A DNA FP 0.
For CCOc1ccccc1N1CCN(C(=O)c2ccc3nc(N)sc3c2)CC1 the results were Granule exo inh -1, CSN inh 2, Myeloid diff MLP inactive and HNF4A DNA FP 2.
COc1cccc(OC)c1C(=O)Nc1nc2ccc(S(C)(=O)=O)cc2s1 was read as Granule exo inh 8, CSN inh 5, Myeloid diff MLP active, HNF4A DNA FP 0, Myeloid diff inactive and GFP autofluor 0.
For COc1ccc2c(c1)OC[C@H]1[C@H]2N2C(=O)c3cc(OC)ccc3NC(=O)[C@@]2(C)[C@H]1c1ccccc1 the results were Granule exo inh -7, CSN inh 1, Myeloid diff MLP inactive, HNF4A DNA FP 2, Myeloid diff inactive and GFP autofluor 0.
For O/C=c1\ccc2cccc3nc(C(F)(F)F)nc1c23 the results were Granule exo inh -17, CSN inh 2, Myeloid diff MLP inactive, HNF4A DNA FP -26, Myeloid diff inactive and GFP autofluor 0.
`NC(Cc1ccc(Cl)cc1)c1csc(NC(=O)NCC2CCCCC2)n1` (centres undefined) gave Granule exo inh 14, CSN inh -1, Myeloid diff MLP active, HNF4A DNA FP -2, Myeloid diff inactive and GFP autofluor 1.
`O=C(C1CCCCN1S(=O)(=O)c1ccccc1)N1CCCCC1` (centres undefined) gave Granule exo inh -5, CSN inh 4, Myeloid diff MLP active, HNF4A DNA FP -5, Myeloid diff inactive and GFP autofluor 0.
Screening COC(=O)c1cc(NC(=O)CN2CCc3cc4c(cc3C2)OCCCO4)cc(C(=O)OC)c1 returned Granule exo inh 2, CSN inh 0, Myeloid diff MLP inactive, HNF4A DNA FP 4, Myeloid diff inactive and GFP autofluor 0.
COc1ccc([C@H]2C(C(=O)O)=C[C@@H](CC3CCCC3)N2S(=O)(=O)c2ccc(C)cc2)cc1OC was read as Granule exo inh -6, CSN inh 1, Myeloid diff MLP inactive and HNF4A DNA FP -2.
O=C(CCNC(=O)c1ccc(Br)cc1)Nc1ccccc1N1CCOCC1 was read as Granule exo inh -16, CSN inh -2, Myeloid diff MLP inactive, HNF4A DNA FP 2, Myeloid diff inactive and GFP autofluor 0.
Screening CC(=O)OCCCCON1C(=O)c2ccccc2C1=O returned Granule exo inh 0, CSN inh -2, HNF4A DNA FP 1, Myeloid diff inactive and GFP autofluor 0.
Screening O=C(O)CN1C(=O)/C(=C\c2cc(Br)ccc2OCc2ccccc2F)SC1=S returned Granule exo inh 1, CSN inh 30, Myeloid diff MLP inactive and HNF4A DNA FP -3.
CC(C)(C)[C@@H]1COC(=O)[C@H](Cc2ccc(F)cc2)C/C=C\C[C@@H](CC(=O)NCCO)C(=O)N1 was read as Granule exo inh 12, CSN inh 1, Myeloid diff MLP inactive and HNF4A DNA FP 5.
Screening N#C/C(=C\N1CCN(Cc2ccc3c(c2)OCO3)CC1)c1nc2ccccc2s1 returned Granule exo inh 0, CSN inh 18, Myeloid diff MLP inactive, HNF4A DNA FP 30*, Myeloid diff active and GFP autofluor 0.
For COc1cc(-c2ncc3ccccn23)cc(OC)c1OC the results were Granule exo inh -3, CSN inh -3, Myeloid diff MLP active, HNF4A DNA FP 6, Myeloid diff inactive and GFP autofluor 0.
Cc1ccc(S(=O)(=O)N2CCC(NC(=O)c3cccnc3)CC2)cc1Cl was read as Granule exo inh 0, CSN inh 0, Myeloid diff MLP inactive and HNF4A DNA FP 1.

Compound activity: PubChem, several laboratories
